According to ChEMBL document CHEMBL3272138, “Prostaglandins and congeners. 16. Synthesis and bronchodilator activity of dl-11-doexy-3-thiaprostaglandins” (1977):

Columns and labels:
Canis familiaris [1] = assay: Bronchodilatory activity in anesthetized dog assessed as inhibition of pilocarpine-induced bronchospasms at 0.016 to 0.032 ug/kg administered through aerosol 15 mins post challenge measured up to 1 hr; format: functional, Canis lupus familiaris
How it was run: (§1)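 In anesthetized dogs, a long-lasting bronchospasm was induced by pilocarpine, 400 µg/kg injection then 4 µg/kg/min perfusion, requiring an airway resistance increase of at least 200–300% over resting. After a 15-min control period, the compound was delivered by ultrasonic aerosol. Inhibition of bronchoconstriction was followed for the 1-h experiment.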

Cavia porcellus [2] = assay: Bronchodilator activity in iv dosed Hartley guinea pig assessed as inhibition of serotonin-induced bronchoconstriction administered 2 mins post serotonin challenge as 3 to 4 doses in 15 mins interval; format: functional
How it was run: (§2)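 Guinea pigs under urethane anesthesia, gallamine-paralyzed and artificially ventilated (60 strokes/min). Bronchospasm was evoked by iv acetylcholine (40–150), histamine (5.6–22.5) or serotonin (7.5–30 μg/kg), giving a 20–50 cm water rise in tracheal pressure, every 5 min. Three or four log-spaced iv doses (esters in 10% aqueous ethanol) were given at 15-min intervals, with ≥4 animals per spasmogen. ED50 (–50% variation of the first spasm) came from a semilog regression; if never reached, ED50 > maximal dose.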

Cavia porcellus [3] = assay: Bronchodilator activity in iv dosed Hartley guinea pig assessed as inhibition of histamine-induced bronchoconstriction administered 2 mins post histamine challenge as 3 to 4 doses in 15 mins interval; format: functional; how it was run: as §2
Cavia porcellus [4] = assay: Bronchodilator activity in iv dosed Hartley guinea pig assessed as inhibition of acetylcholine-induced bronchoconstriction administered 2 mins post acetylcholine challenge as 3 to 4 doses in 15 mins interval; format: functional; details: for ED50: Cavia porcellus, Hartley, iv; how it was run: as §2
Canis familiaris [5] = assay: Bronchodilatory activity in anesthetized dog assessed as inhibition of pilocarpine-induced bronchospasms compound administered through aerosol 15 mins post challenge measured up to 1 hr; format: functional; details: Canis lupus familiaris, inhaled or nasal; how it was run: as §1
Cavia porcellus [6] = assay: Bronchodilator activity in Hartley guinea pig assessed as inhibition of histamine-induced bronchoconstriction at 3.2 mg/kg, iv administered 2 mins post histamine challenge as 3 to 4 doses in 15 mins interval; format: functional
How it was run: (§3)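 Urethane (1.5 g/kg ip) anesthetized, gallamine-curarized, ventilated guinea pigs. Spasms were induced by 12-s iv jugular injections every 5 min to raise tracheal pressure 20–50 cm water: acetylcholine 40–150, histamine 5.6–22.5, or serotonin 7.5–30 μg/kg. The drug was given iv over 1 min, 2 min after three stable control spasms. Salts were given as such and esters in 10% aqueous ethanol. Spasm amplitude was expressed as percent variation vs control, with ≥4 animals per spasmogen.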

Cavia porcellus [7] = assay: Bronchodilator activity in Hartley guinea pig assessed as inhibition of acetylcholine-induced bronchoconstriction at 3.2 mg/kg, iv administered 2 mins post acetylcholine challenge as 3 to 4 doses in 15 mins interval; format: functional; how it was run: as §3
Cavia porcellus [8] = assay: Bronchodilator activity in Hartley guinea pig assessed as inhibition of serotonin-induced bronchoconstriction at 3.2 mg/kg, iv administered 2 mins post serotonin challenge as 3 to 4 doses in 15 mins interval; format: functional; how it was run: as §3
Canis familiaris [9] = assay: Bronchodilatory activity in anesthetized dog assessed as inhibition of pilocarpine-induced bronchospasms at 16 to 32 ug/kg administered through aerosol 15 mins post challenge measured up to 1 hr; format: functional, Canis lupus familiaris
How it was run: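 Anesthetized dogs receive a pilocarpine injection of 400 µg/kg, followed by a pilocarpine perfusion of 4 µg/kg/min, to produce a long-acting bronchospasm. Airway resistance must rise to at least 200-300% of the resting value. After a 15-min control period, compound is given by ultrasonic aerosol. Read-out is percent inhibition of the pilocarpine bronchoconstriction, followed over the 1 h experiment.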

Structure (SMILES) | ED50 (Cavia porcellus [2]) | ED50 (Cavia porcellus [3]) | ED50 (Cavia porcellus [4]) | inhibition in vivo at 3.2 mg/kg (Cavia porcellus [7]) | inhibition in vivo at 3.2 mg/kg (Cavia porcellus [8]) | other results
CCCCCC(O)/C=C/C1C(O)CC(=O)C1CCCCCCC(=O)O (stereo unspecified) | – | – | – | – | – | inhibition (INH) (Canis familiaris [1]): 70%
CCCCC(C)(C)[C@H](O)/C=C/C1CCC(=O)[C@@H]1CCCCCCC(=O)O (mixture of isomers) | 0.0259 mg/kg | 0.00417 mg/kg | 0.0429 mg/kg | – | – | –
CCCCC[C@](C)(O)/C=C/C1CCC(=O)[C@@H]1CCCCCCC(=O)O (mixture of isomers) | 0.00699 mg/kg | 0.00424 mg/kg | – | – | – | MED50 (Cavia porcellus [4]): 0.0032 mg/kg
CCCCC[C@H](O)/C=C/C1CCC(=O)[C@@H]1CCCCSCC(=O)O (mixture of isomers) | 0.00129 mg/kg | 0.00507 mg/kg | 0.00514 mg/kg | – | – | ED50 (Canis familiaris [5]): 0.0016 mg/kg
CCCCC[C@@H](O)/C=C/C1CCC(=O)[C@@H]1CCCCSCC(=O)O (mixture of isomers) | 0.0233 mg/kg | 0.0113 mg/kg | – | – | – | MED50 (Cavia porcellus [4]): 0.2 mg/kg
CCCCC[C@](C)(O)/C=C/C1CCC(=O)[C@@H]1CCCCSCC(=O)O (mixture of isomers) | 0.0054 mg/kg | 0.00185 mg/kg | 0.0193 mg/kg | – | – | –
CCCCC(C)(C)[C@H](O)/C=C/C1CCC(=O)[C@@H]1CCCCSCC(=O)O (mixture of isomers) | 0.0523 mg/kg | 0.0242 mg/kg | 0.604 mg/kg | – | – | –
CCCCC(C)(C)[C@@H](O)/C=C/C1CCC(=O)[C@@H]1CCCCSCC(=O)O (mixture of isomers) | 0.032 mg/kg | 0.324 mg/kg | – | – | – | –
CCCCC[C@H](O)/C=C/C1CCC(=O)[C@@H]1CCCSCC(=O)O (mixture of isomers) | – | – | – | < 50% | < 50% | inhibition in vivo at 3.2 mg/kg (Cavia porcellus [6]): < 50%
CCCCC[C@](C)(O)/C=C/C1CCC(=O)[C@@H]1CCCSCC(=O)O (mixture of isomers) | – | 2.99 mg/kg | – | < 50% | < 50% | –
CCCCC[C@H](O)/C=C/C1CCC(=O)[C@@H]1CCCCCSCC(=O)O (mixture of isomers) | – | – | – | < 50% | < 50% | inhibition in vivo at 3.2 mg/kg (Cavia porcellus [6]): < 50%
CCCCC[C@@H](O)/C=C/C1CCC(=O)[C@@H]1CCCCCSCC(=O)O (mixture of isomers) | – | – | – | < 50% | < 50% | inhibition in vivo at 3.2 mg/kg (Cavia porcellus [6]): < 50%
CCCCC(C)(C)[C@H](O)/C=C/C1CCC(=O)[C@@H]1CCCCCSCC(=O)O (mixture of isomers) | – | – | – | < 50% | < 50% | inhibition in vivo at 3.2 mg/kg (Cavia porcellus [6]): < 50%
CCCCC[C@H](O)/C=C/C1CCC(=O)C1CCCCCCC(=O)O (mixture of isomers) | 0.000397 mg/kg | 0.0034 mg/kg | 0.032 mg/kg | – | – | –
CC(C)NC[C@H](O)c1ccc(O)c(O)c1 [LEVISOPRENALINE] | – | – | – | – | – | inhibition (INH) (Canis familiaris [9]): 80%
